In brackets after ≈: the same amount, converted by molar mass.
Legend:
[1] = target: Somatostatin receptor type 5 (Homo sapiens, UniProt P35346); assay: Displacement of SST14 from human recombinant SST5 receptor expressed in CHO cells by radioligand binding assay; format: cell-based
How it was run: (§1)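 Membranes prepared by sonication from cells expressing the SST receptor subtype, incubated with radiolabeled 11-Tyr SST-14 tracer and test compound at varying concentrations; non-labeled SST-14 defined non-specific binding. Incubation stopped by glass-fiber filtration, bound radioactivity counted; IC50 for half-maximal binding inhibition estimated and Ki derived.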

[2] = target: Somatostatin receptor type 2 (Homo sapiens, UniProt P30874); assay: Displacement of SST14 from human recombinant SST2 receptor; how it was run: as §1
[3] = target: Somatostatin receptor type 3 (Homo sapiens, UniProt P32745); assay: Displacement of SST14 from human recombinant SST3 receptor; how it was run: as §1
[4] = target: Somatostatin receptor type 4 (Homo sapiens, UniProt P31391); assay: Displacement of SST14 from human recombinant SST4 receptor; how it was run: as §1
Histamine H1 receptor = Histamine H1 receptor (Homo sapiens, UniProt P35367); assay: Binding affinity to human histamine H1 receptor
Homo sapiens = species: Homo sapiens; assay: Selectivity ratio of Ki for human histamine H1 receptor to Ki for human SST5 receptor
[5] = Solubility in phosphate buffer at pH 6.5 by lyophilization solubility assay; format: physicochemical
How it was run: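 Lyophilized DMSO stock solutions redissolved in 50 mM phosphate buffer, pH 6.5; solubility read spectrophotometrically.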

[6] = sPermeability by PAMPA; format: ADME; details: read-out: permeability
How it was run: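 Parallel artificial membrane permeation; Pe categorized as low (<0.1), medium (0.1–1.0) or high (>1.0).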

[7] = Octanol-TAPSO partition coefficient, log D at pH 7.4 by spectrophotometry; format: physicochemical; details: octanol/TAPSO buffer
How it was run: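 Spectrophotometric log D in 1-octanol/50 mM TAPSO buffer, pH 7.4, containing 5% (v/v) DMSO.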

[8] = Dissociation constant, pKa by spectrophotometry; format: physicochemical
[9] = Clearance in Wistar rat administered as single dose; format: ADME, organism-based; details: in vivo
[10] = Volume of distribution at steady state in Wistar rat administered as single dose; format: ADME, organism-based; details: in vivo, read-out: Vdss
[11] = Terminal half-life in Wistar rat administered as single dose; format: ADME, organism-based; details: in vivo, read-out: beta t1/2 (converted)
[12] = Oral bioavailability in Wistar rat administered as single dose; format: ADME, organism-based; details: in vivo

Somatostatin receptor type 4, sequence (P31391 whole entry): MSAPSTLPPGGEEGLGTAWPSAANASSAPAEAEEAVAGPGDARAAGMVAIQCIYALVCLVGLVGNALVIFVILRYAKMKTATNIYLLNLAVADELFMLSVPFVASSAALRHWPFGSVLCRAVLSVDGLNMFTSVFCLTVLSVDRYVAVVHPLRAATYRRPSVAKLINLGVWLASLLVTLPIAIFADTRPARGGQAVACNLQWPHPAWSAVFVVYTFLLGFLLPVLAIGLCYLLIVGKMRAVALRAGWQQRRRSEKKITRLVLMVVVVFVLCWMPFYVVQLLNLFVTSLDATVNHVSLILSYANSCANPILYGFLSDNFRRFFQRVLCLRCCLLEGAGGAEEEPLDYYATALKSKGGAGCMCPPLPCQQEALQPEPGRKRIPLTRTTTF
Somatostatin receptor type 2, sequence (P30874 whole entry): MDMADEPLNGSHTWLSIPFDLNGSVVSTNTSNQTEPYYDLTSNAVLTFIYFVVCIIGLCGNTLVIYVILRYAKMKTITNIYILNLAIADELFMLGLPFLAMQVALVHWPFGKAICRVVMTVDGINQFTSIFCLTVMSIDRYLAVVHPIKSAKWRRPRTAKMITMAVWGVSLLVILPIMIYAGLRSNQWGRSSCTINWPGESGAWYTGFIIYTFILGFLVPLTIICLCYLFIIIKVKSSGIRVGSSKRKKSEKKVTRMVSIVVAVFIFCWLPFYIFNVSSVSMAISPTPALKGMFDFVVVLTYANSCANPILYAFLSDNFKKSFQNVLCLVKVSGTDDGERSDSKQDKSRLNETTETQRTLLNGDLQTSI
Somatostatin receptor type 5, sequence (P35346 whole entry): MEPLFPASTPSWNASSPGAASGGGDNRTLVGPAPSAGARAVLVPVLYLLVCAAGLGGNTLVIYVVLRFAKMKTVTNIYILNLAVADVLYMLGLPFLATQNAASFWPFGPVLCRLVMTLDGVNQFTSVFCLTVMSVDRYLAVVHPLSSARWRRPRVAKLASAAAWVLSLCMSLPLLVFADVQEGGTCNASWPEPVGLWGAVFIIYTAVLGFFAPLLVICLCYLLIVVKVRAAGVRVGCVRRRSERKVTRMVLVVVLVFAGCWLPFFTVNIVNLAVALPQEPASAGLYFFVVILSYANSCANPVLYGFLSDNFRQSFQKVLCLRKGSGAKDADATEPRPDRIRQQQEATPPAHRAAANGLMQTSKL
Somatostatin receptor type 3, sequence (P32745 whole entry): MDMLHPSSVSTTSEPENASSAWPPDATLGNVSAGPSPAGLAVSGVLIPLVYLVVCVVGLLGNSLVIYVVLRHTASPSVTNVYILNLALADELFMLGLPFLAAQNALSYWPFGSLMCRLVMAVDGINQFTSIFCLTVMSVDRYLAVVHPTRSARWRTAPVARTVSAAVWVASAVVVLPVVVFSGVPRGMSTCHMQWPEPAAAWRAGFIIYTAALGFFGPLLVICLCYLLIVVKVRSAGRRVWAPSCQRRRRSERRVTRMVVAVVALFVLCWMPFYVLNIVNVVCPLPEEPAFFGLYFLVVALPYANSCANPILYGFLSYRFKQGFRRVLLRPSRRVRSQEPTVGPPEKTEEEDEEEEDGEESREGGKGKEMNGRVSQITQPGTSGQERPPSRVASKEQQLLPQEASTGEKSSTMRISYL
Histamine H1 receptor, sequence (P35367 whole entry): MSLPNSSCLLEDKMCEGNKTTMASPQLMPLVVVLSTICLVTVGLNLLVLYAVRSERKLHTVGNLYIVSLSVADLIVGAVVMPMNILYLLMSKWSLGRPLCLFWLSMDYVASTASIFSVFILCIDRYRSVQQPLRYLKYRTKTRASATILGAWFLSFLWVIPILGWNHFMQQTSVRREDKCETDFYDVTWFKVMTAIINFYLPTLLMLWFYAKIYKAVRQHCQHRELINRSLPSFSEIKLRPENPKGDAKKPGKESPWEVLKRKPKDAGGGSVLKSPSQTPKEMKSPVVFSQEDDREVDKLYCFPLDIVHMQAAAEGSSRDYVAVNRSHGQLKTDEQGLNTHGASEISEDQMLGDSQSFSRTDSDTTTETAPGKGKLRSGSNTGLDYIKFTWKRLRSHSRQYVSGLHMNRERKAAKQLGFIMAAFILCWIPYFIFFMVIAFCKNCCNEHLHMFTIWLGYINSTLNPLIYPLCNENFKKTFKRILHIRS

Structure (SMILES)	Ki [1]	Ki [2]	Ki [3]	Ki [4]	Ki (Histamine H1 receptor)	Ratio Ki (Homo sapiens)	solubility [5]	Papp [6]	logD [7]	pKa [8]	clearance [9]	Vd [10]	half-life [11]	bioavailability [12]
CCOc1cc(CN2CCC(Nc3nc4cc(S(=O)(=O)N(C)C)ccc4o3)CC2)ccc1OC	0.226 µM	> 10 µM	> 10 µM	> 10 µM	–	–	–	–	–	–	–	–	–	–
CCOc1cc(CN2CCC(Nc3nc4cc(Cl)c(S(N)(=O)=O)cc4o3)CC2)ccc1OC	0.343 µM	> 10 µM	> 10 µM	> 10 µM	1.01 µM	3	338 µg/mL (≈ 683 µM)	1.1 ×10⁻⁶ cm/s	2.67	7.92	–	–	–	–
CCOc1cc(CN2CCC(Nc3nc4cc(Cl)c(S(N)(=O)=O)cc4o3)CC2)cc(OCC)c1F	0.252 µM	> 10 µM	> 10 µM	> 10 µM	–	–	32 µg/mL (≈ 60.7 µM)	2.45 ×10⁻⁶ cm/s	2.78	7.61	–	–	–	–
CCOC(=O)c1c(OCC)cc(CN2CCC(Nc3nc4ccccc4o3)CC2)cc1OCC	0.156 µM	> 10 µM	> 10 µM	> 10 µM	–	–	–	–	–	–	–	–	–	–
CCOc1cc(CN2CCC(Nc3nc4ccccc4o3)CC2)ccc1OC(C)C	> 1 µM	> 10 µM	> 10 µM	> 10 µM	–	–	–	–	–	–	–	–	–	–
CCOc1cc(CN2CCC(Nc3nc4cc(NS(=O)(=O)c5cn(C)cn5)ccc4o3)CC2)ccc1OC	0.175 µM	> 10 µM	> 10 µM	> 10 µM	–	–	> 720 µg/mL	0.49 ×10⁻⁶ cm/s	1.48	7.91	41 mL/min/kg	2.2 L/kg	90 min	2%
CCOc1cc(CN2CCC(Nc3nc4cc(S(=O)(=O)CC)ccc4o3)CC2)ccc1OC	0.196 µM	> 10 µM	> 10 µM	> 10 µM	–	–	> 530 µg/mL	1.63 ×10⁻⁶ cm/s	2.13	8.1	126 mL/min/kg	3.8 L/kg	24 min	6%
CCOc1cc(CN2CCC(Nc3nc4ccccc4o3)CC2)ccc1OC1CC1	0.537 µM	> 10 µM	> 10 µM	> 10 µM	–	–	–	–	–	–	–	–	–	–
CCOc1cc(CN2CCC(Nc3nc4cccnc4o3)CC2)ccc1OC	0.633 µM	> 10 µM	> 10 µM	> 10 µM	–	–	–	–	–	–	–	–	–	–
CCOc1cc(CN2CCC(Nc3nc4cc(Cl)ccc4o3)CC2)ccc1OC	0.194 µM	> 10 µM	> 10 µM	> 10 µM	–	–	–	–	–	–	–	–	–	–
CCOc1cc(CN2CCC(Nc3nc4ccccc4o3)CC2)ccc1C	–	> 10 µM	> 10 µM	> 10 µM	–	–	–	–	–	–	–	–	–	–
CCOc1cc(CN2CCC(Nc3nc4cc([N+](=O)[O-])ccc4o3)CC2)ccc1OC	0.252 µM	> 10 µM	> 10 µM	> 10 µM	–	–	–	–	–	–	–	–	–	–
CCOc1cc(CN2CCC(Nc3nc4ccccc4o3)CC2)cc(OCC)c1N	0.033 µM	> 10 µM	> 10 µM	> 10 µM	–	–	–	–	–	–	–	–	–	–
CCOc1cc(CN2CCC(Nc3nc4ccccc4o3)CC2)cnc1OC	> 1 µM	> 10 µM	> 10 µM	> 10 µM	–	–	–	–	–	–	–	–	–	–

Other lines, results leading:

Ki [1]	Ki [2]	Ki [3]	Ki [4]	Ki (Histamine H1 receptor)	Ratio Ki (Homo sapiens)	solubility [5]	Papp [6]	logD [7]	pKa [8]	clearance [9]	Vd [10]	half-life [11]	bioavailability [12]	Structure (SMILES)
> 1 µM	> 10 µM	> 10 µM	> 10 µM	–	–	–	–	–	–	–	–	–	–	CCOc1cc(NC2CCC(Nc3nc4ccccc4s3)CC2)ccc1OC (stereo unspecified)
0.371 µM	> 10 µM	> 10 µM	> 10 µM	–	–	–	–	–	–	–	–	–	–	CCNc1cc(CN2CCC(Nc3nc4ccccc4o3)CC2)ccc1OC
–	> 10 µM	> 10 µM	> 10 µM	–	–	–	–	–	–	–	–	–	–	CCCOc1cc(CN2CCC(Nc3nc4ccccc4o3)CC2)ccc1OC
> 1 µM	> 10 µM	> 10 µM	> 10 µM	–	–	–	–	–	–	–	–	–	–	CCOc1cc(CN2CCC(Nc3nc4ccccc4[nH]3)CC2)ccc1OC
> 1 µM	> 10 µM	> 10 µM	> 10 µM	–	–	–	–	–	–	–	–	–	–	CCOc1cc(NC2CCC(NCc3nc4ccccc4s3)CC2)ccc1OC (stereo unspecified)
> 1 µM	> 10 µM	> 10 µM	> 10 µM	–	–	–	–	–	–	–	–	–	–	CCOc1cc(NCc2cccc(Nc3nc4ccccc4s3)c2)ccc1OC
> 1 µM	> 10 µM	> 10 µM	> 10 µM	–	–	–	–	–	–	–	–	–	–	CCOc1cc(CN2CCC(C(=O)Nc3nc4ccccc4s3)CC2)ccc1OC
> 1 µM	> 10 µM	> 10 µM	> 10 µM	–	–	–	–	–	–	–	–	–	–	CCOc1cc(N2CCN(C(=O)Nc3nc4ccccc4s3)CC2)ccc1OC
> 1 µM	> 10 µM	> 10 µM	> 10 µM	–	–	–	–	–	–	–	–	–	–	CCOc1cc(NC2CCN(c3nc4ccccc4s3)CC2)ccc1OC

— ChEMBL document CHEMBL1154321, “Benzoxazole piperidines as selective and potent somatostatin receptor subtype 5 antagonists” (Bioorg Med Chem Lett, 2009)
